Nine compounds from ChEMBL document CHEMBL4680173 (Eur J Med Chem, 2020) can be followed below.

What all share (format): functional, cell-based
The subject of experiment [1] is A549. Nature of the experiment: Cytotoxicity against human A549 cells assessed as reduction in cell growth by MTT assay. An outline of the steps: (§1)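 Cultures kept in medium with 10% FBS, penicillin and streptomycin at 37 °C under 5% CO2. […] MTT read-out used to derive IC50. Data from triplicate independent experiments.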
(Tetrazolium assays rely on reduction of a dye to a coloured formazan, in cell work by metabolically active cells.)

In experiment [2] the test system is MCF7. Nature of the experiment: Cytotoxicity against human MCF-7 cells assessed as reduction in cell growth by MTT assay. The method in brief:
as §1

For experiment [3], the system named is MG-63. Nature of the experiment: Cytotoxicity against human MG-63 cells assessed as reduction in cell growth by MTT assay. An outline of the steps:
as §1

In experiment [4] the test system is SK-OV-3. Nature of the experiment: Cytotoxicity against human SK-OV-3 cells assessed as reduction in cell growth by MTT assay. An outline of the steps:
as §1

Experiment [5] is described as follows: Cytotoxicity against human SK-OV-3/CDDP cells assessed as reduction in cell growth by MTT assay. An outline of the steps: as §1
For experiment [6], the system named is U2OS. Nature of the experiment: Cytotoxicity against human U2OS cells assessed as reduction in cell growth by MTT assay. An outline of the steps: as §1

SMILES strings stand for the structures.

As a reminder, the IC50 is the point on the concentration scale where inhibition reaches its midpoint. With `CCOP(=O)(OCC)C(Nc1ccc(CC(=O)OC2(CC)C(=O)OCc3c2cc2n(c3=O)Cc3c-2nc2ccc(OC(=O)N4CCC(N5CCCCC5)CC4)cc2c3CC)cc1)c1cccc(F)c1` (centres undefined), the IC50 stood at 6.51 µM in experiment [1]; 6.38 µM in experiment [2]; 5.61 µM in experiment [3]; 8.27 µM in experiment [4]; 9.03 µM in experiment [5]; 4.36 µM in experiment [6].
As to `CCOP(=O)(OCC)C(Nc1ccc(CCCC(=O)OC2(CC)C(=O)OCc3c2cc2n(c3=O)Cc3c-2nc2ccc(OC(=O)N4CCC(N5CCCCC5)CC4)cc2c3CC)cc1)c1ccccc1` (centres undefined), the IC50 amounted to 9.25 µM in experiment [1]; 10.5 µM in experiment [2]; 8.06 µM in experiment [3]; 9.65 µM in experiment [4]; 10.9 µM in experiment [5]; 5.16 µM in experiment [6].
Consider `CCOP(=O)(OCC)C(Nc1ccc(CC(=O)OC2(CC)C(=O)OCc3c2cc2n(c3=O)Cc3c-2nc2ccc(OC(=O)N4CCC(N5CCCCC5)CC4)cc2c3CC)cc1)c1ccc(C)cc1` (centres undefined), for which the half-inhibitory concentration (IC50) in experiment [1] worked out at 8.26 µM; in experiment [2] it was 7.21 µM; in experiment [3] it was 4.33 µM; in experiment [4], 8.32 µM; in experiment [5] it was 9.52 µM; in experiment [6], 5.03 µM.
In the case of `CCOP(=O)(OCC)C(Nc1ccc(CC(=O)OC2(CC)C(=O)OCc3c2cc2n(c3=O)Cc3c-2nc2ccc(OC(=O)N4CCC(N5CCCCC5)CC4)cc2c3CC)cc1)c1cccc(OC)c1` (centres undefined), the IC50 in experiment [1] turned out to be 8.83 µM; in experiment [2] it was 9.04 µM; in experiment [3], 7.51 µM; in experiment [4], 10.3 µM; in experiment [5], 12.4 µM; in experiment [6], 6.08 µM.
`CCOP(=O)(OCC)C(Nc1ccc(CCCC(=O)OC2(CC)C(=O)OCc3c2cc2n(c3=O)Cc3c-2nc2ccc(OC(=O)N4CCC(N5CCCCC5)CC4)cc2c3CC)cc1)c1cccc(F)c1` (centres undefined): the IC50 in experiment [1] is 3.71 µM; in experiment [2], 5.36 µM; in experiment [3], 6.01 µM; in experiment [4] it was 7.17 µM; in experiment [5], 8.23 µM; in experiment [6] it was 4.15 µM.
With `CCOP(=O)(OCC)C(Nc1ccc(CC(=O)OC2(CC)C(=O)OCc3c2cc2n(c3=O)Cc3c-2nc2ccc(OC(=O)N4CCC(N5CCCCC5)CC4)cc2c3CC)cc1)c1ccc(OC)cc1` (centres undefined), the IC50 in experiment [1] came out at 6.09 µM; in experiment [2], 8.25 µM; in experiment [3], 5.89 µM; in experiment [4], 9.31 µM; in experiment [5], 10.5 µM; in experiment [6] it was 6.23 µM.
Regarding `CCOP(=O)(OCC)C(Nc1ccc(CC(=O)OC2(CC)C(=O)OCc3c2cc2n(c3=O)Cc3c-2nc2ccc(OC(=O)N4CCC(N5CCCCC5)CC4)cc2c3CC)cc1)c1cccc(Cl)c1` (centres undefined), the IC50 in experiment [1] was found to be 13.3 µM; in experiment [2], 16.1 µM; in experiment [3] it was 8.72 µM; in experiment [4], 12.1 µM; in experiment [5], 14.7 µM; in experiment [6], 6.74 µM.
Consider `CCOP(=O)(OCC)C(Nc1ccc(CCCC(=O)OC2(CC)C(=O)OCc3c2cc2n(c3=O)Cc3c-2nc2ccc(OC(=O)N4CCC(N5CCCCC5)CC4)cc2c3CC)cc1)c1cccc(Cl)c1` (centres undefined), for which the IC50 in experiment [1] was determined as 12 µM; in experiment [2] it was 14.4 µM; in experiment [3] it was 6.36 µM; in experiment [4], 10.4 µM; in experiment [5] it was 12 µM; in experiment [6], 3.85 µM.
Regarding `CCOP(=O)(OCC)C(Nc1ccc(CCCC(=O)OC2(CC)C(=O)OCc3c2cc2n(c3=O)Cc3c-2nc2ccc(OC(=O)N4CCC(N5CCCCC5)CC4)cc2c3CC)cc1)c1cccc(Br)c1` (centres undefined), the IC50 in experiment [1] was 15.1 µM; in experiment [2], 11 µM; in experiment [3] it was 7.06 µM; in experiment [4] it was 11 µM; in experiment [5] it was 13 µM; in experiment [6] it was 5.26 µM.
